Data from PubChem BioAssay.
Values without a mark were called inactive. Results filed as inconclusive are left out. Calls of active or inactive are those of the source.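 How the source made its calls, unless noted: active means viability increase at or above a cutoff of the median across tested compounds plus 3 SD (cut at about 8.5% in these data, passing the limit was not always enough); inconclusive means some gains above the cutoff, reason not given; inactive means the rest.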

How the values were obtained:
[1] = OD615 S. cerevisiae growth inhibition, permissive medium, pilot counter-assay, permissive growth control for S. cerevisiae lifespan shortening project (AID 705;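 active means growth inhibition above 25% in both replicates, a cutoff set 3 SD above the mean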); settings: OD615, 24 h, at 10 µM, active compounds read high
Procedure, shortened: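 System: S. cerevisiae with engineered DeaD lifespan system. Medium: SC raffinose/galactose permissive medium. Doses: single compound dose of 10 µM, 0.25% DMSO final. Schedule: 24 h exposure, 30 °C. Measured by: OD615 turbidity read. Read-out: growth inhibition.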

[2] = Restrictive medium S. cerevisiae growth inhibition, OD615, pilot screen of yeast lifespan reduction project, restrictive growth control (AID 706;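 active means growth inhibition above a set limit, 3 SD over mean compound inhibition, in both replicates, cut at about 43% in these data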;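 further: modified DeaD lifespan yeast strain shifted to restrictive glucose medium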); settings: OD615, 48 h, at 10 µM, active compounds read high
Procedure, shortened: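 Assay system – genetically modified Saccharomyces cerevisiae, DeaD replicative lifespan assay strain · Medium – CSMM-D glucose medium · Doses – 10 µM compound, 0.25% DMSO · Times – 4 h pre-incubation, 48 h exposure at 30 °C · Signal – optical density at 615 nm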

[3] = viability gain of MRP-1-high H69AR cells under doxorubicin, pilot screen, MRP-1 activator project, CellTiter-Glo, duplicate (AID 807); settings: H69AR viability with doxorubicin, CellTiter-Glo luminescence; at 10 µM; active compounds read high;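 further: compound pretreatment 18-22 h then 72 h combined with doxorubicin; 0% = doxorubicin alone and 100% = vehicle without doxorubicin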
[4] = growth suppression of beta-catenin knockout HCT116, pilot screen, human colon tumor cells (AID 823;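 active means cell viability at or below a set limit in both duplicate runs, the limit being the all-compound median minus 4 SD, cut at about 23% in these data, passing the limit was not always enough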;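 further: 0% = wells killed by 20 µM Hyamine and 100% = untreated DMSO cell wells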); settings: CellTiter-Glo, 60 h, at 10 µM, active compounds read low
[5] = growth suppression of PTEN-deleted HCT116, pilot screen, cell-based, HCT116 clonal line, CellTiter-Glo (AID 824;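 active means viability at or below 27.92% in each of two runs, the all-compound median minus 4 SD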;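 further: 0% = 20 µM Hyamine control and 100% = vehicle cell control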); settings: 60 h, at 10 µM, active compounds read low
[6] = inhibitors of the yeast RAM network, pilot screen, dse1pr::URA3 reporter, 5-FOA selection (AID 869;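 active means inhibition over a set limit, the all-compound mean plus 3 SD, in both replicate runs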;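 further: 0% = DMSO wells with no growth and 100% = 10 µM 1-NA-PP1 with full growth; RAM network block rescues cells from 5-FOA so hits raise OD615 growth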); settings: S. cerevisiae dse1pr::URA3 5-FOA growth, OD615, 2 d; at 10 µM; active compounds read high; strain carries analog-sensitive mutant Cbk1 kinase
[7] = RAM signaling pathway blockade in yeast – S. cerevisiae, Pdr1DBD-CYC8 efflux-inhibited sensitized strain, primary screen (AID 1298;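 active means RAM network inhibition above 8.4% in each of two replicates, 3 SD over the compound average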;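 further: 0% = DMSO untreated cells without growth and 100% = 10 µM 1-NA-PP1 full growth; higher means more yeast growth rescued from 5-FOA killing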); settings: S. cerevisiae cbk1-as DSE1-URA3 strain, 5-FOA growth OD615, 2 d; at 50 µM; active compounds read high

## COc1ccc(C)cc1NC(=O)Cn1cnc2sc(C)c(S(=O)(=O)N3CCOCC3)c2c1=O
[1]
  growth inhibition: 4.46%
[2]
  growth inhibition: 4.67%
[3]
  viability increase: -1.23%
[4]
  viability: 102%
[5]
  viability: 99.3%
[6]
  inhibition: 2.75%
[7]
  RAM network inhibition: 9.74%

## O=C(Nc1ccc(S(=O)(=O)N2CCOCC2)cc1)c1ccc(Cl)cc1
[1]
  growth inhibition: -7.83%
[2]
  growth inhibition: -8.68%
[3]
  viability increase: -1.99%
[4]
  viability: 61.1%
[5]
  viability: 80.2%
[6]
  inhibition: 2.31%
[7]
  RAM network inhibition: 3.83%

## O=C1C2CCCN2C(c2ccccc2F)N1c1cccc(Cl)c1 (stereo not drawn)
[1]
  growth inhibition: 1.87%
[2]
  growth inhibition: 1.65%
[3]
  viability increase: -0.32%
[4]
  viability: 97.8%
[5]
  viability: 102%
[6]
  inhibition: -0.43%
[7]
  RAM network inhibition: 1.7%

## CS(=O)(=O)N1CCN(c2nc(-c3ccc(F)cc3)cs2)CC1
[1]
  growth inhibition: -4.7%
[2]
  growth inhibition: 1.69%
[3]
  viability increase: -0.68%
[4]
  viability: 90.9%
[5]
  viability: 88.8%
[6]
  inhibition: 2.98%
[7]
  RAM network inhibition: 3.11%

## O=C1C(C=NCCN2CCOCC2)=C(O)c2ccccc21
[1]
  growth inhibition: -15.9%
[2]
  growth inhibition: -26.8%
[3]
  viability increase: -1.88%
[4]
  viability: 100%
[5]
  viability: 92.4%
[6]
  inhibition: 2.4%
[7]
  RAM network inhibition: 3.56%

## Cc1ccc(CNC(=O)CCCNS(=O)(=O)c2cccc3nonc23)cc1
[1]
  growth inhibition: -4.66%
[2]
  growth inhibition: 0.525%
[3]
  viability increase: -1.25%
[4]
  viability: 101%
[5]
  viability: 101%
[6]
  inhibition: -0.185%
[7]
  RAM network inhibition: 3%

## COc1ccc(C(=O)N2CCN(c3c(C)cccc3C)CC2)cc1OC
[1]
  growth inhibition: -19.6%
[2]
  growth inhibition: -4.21%
[3]
  viability increase: 0.4%
[4]
  viability: 80.8%
[5]
  viability: 72%
[6]
  inhibition: 0.89%
[7]
  RAM network inhibition: 1.36%

## CCOC(=O)C1CCCN(C(=O)C2CCCN(S(=O)(=O)c3ccc4c(c3)oc(=O)n4C)C2)C1 (stereo not drawn)
[1]
  growth inhibition: -4.01%
[2]
  growth inhibition: -0.98%
[3]
  viability increase: 0.99%
[4]
  viability: 92.2%
[5]
  viability: 94.5%
[6]
  inhibition: 0.445%
[7]
  RAM network inhibition: -0.53%

## CC(=NCc1cccnc1)C1=C(O)c2ccccc2C1=O
[1]
  growth inhibition: -0.03%
[2]
  growth inhibition: 9.76%
[3]
  viability increase: -0.85%
[4]
  viability: 97.2%
[5]
  viability: 96.4%
[6]
  inhibition: 0.665%
[7]
  RAM network inhibition: -0.3%

## CCn1c(SCC(=O)N2CCCC2)nc2c(c1=O)SC(C)C2 (stereo not drawn)
[1]
  growth inhibition: -17.4%
[2]
  growth inhibition: -27.5%
[3]
  viability increase: -4.48%
[4]
  viability: 101%
[5]
  viability: 95.6%
[6]
  inhibition: 1.73%
[7]
  RAM network inhibition: 3.14%

## CN(CC1CCCO1)S(=O)(=O)c1ccc(C(=O)Nc2nc(-c3ccccn3)cs2)cc1 (stereo not drawn)
[1]
  growth inhibition: -14.2%
[2]
  growth inhibition: -14.7%
[3]
  viability increase: -5.46%
[4]
  viability: 18.5% (active)
[5]
  viability: 23.1% (active)
[6]
  inhibition: 2.57%
[7]
  RAM network inhibition: 2.63%

## COc1ccc(C2CC(=O)c3cnc(NC(=O)c4ccccc4)nc3C2)cc1OC (stereo not drawn)
[1]
  growth inhibition: -3.28%
[2]
  growth inhibition: -0.645%
[3]
  viability increase: -3.55%
[4]
  viability: 105%
[5]
  viability: 96.6%
[6]
  inhibition: 0.895%
[7]
  RAM network inhibition: 5.34%

## CCCCCSc1nnc2c(n1)OC(C)N(C(C)=O)c1ccccc1-2 (stereo not drawn)
[1]
  growth inhibition: -10.3%
[2]
  growth inhibition: -6.29%
[3]
  viability increase: -4.28%
[4]
  viability: 82.8%
[5]
  viability: 86.5%
[6]
  inhibition: 1.47%
[7]
  RAM network inhibition: 2.22%

## CCCCCn1c(=O)[nH]c2c(c1=O)CCC2
[1]
  growth inhibition: 2.71%
[2]
  growth inhibition: -0.545%
[3]
  viability increase: 1.82%
[4]
  viability: 101%
[5]
  viability: 100%
[6]
  inhibition: -0.56%
[7]
  RAM network inhibition: 0.26%

## CCOC(=O)CN1CC23C=CC(O2)C(C(=O)NCc2ccc(C)cc2)C3C1=O (stereo not drawn)
[1]
  growth inhibition: -6.12%
[2]
  growth inhibition: -3.33%
[3]
  viability increase: -0.1%
[4]
  viability: 99.5%
[5]
  viability: 109%
[6]
  inhibition: 1.29%
[7]
  RAM network inhibition: 1.3%

## Cc1nn(-c2ccccc2)c2sc(C(=O)n3cccn3)cc12
[1]
  growth inhibition: -10.7%
[2]
  growth inhibition: -9.12%
[3]
  viability increase: -3.24%
[4]
  viability: 89.8%
[5]
  viability: 92.4%
[6]
  inhibition: 2.99%
[7]
  RAM network inhibition: 8.3%

## CCC(C)C1C(C#N)=C(N)Oc2n[nH]c(-c3ccccc3)c21 (stereo not drawn)
[1]
  growth inhibition: -4.81%
[2]
  growth inhibition: -3.89%
[3]
  viability increase: -2.23%
[4]
  viability: 97.3%
[5]
  viability: 94.3%
[6]
  inhibition: 1.06%
[7]
  RAM network inhibition: 5.9%

## Cc1cc(=O)oc2cc3c(cc12)OCCN3
[1]
  growth inhibition: 5.96%
[2]
  growth inhibition: 2.04%
[3]
  viability increase: -1.47%
[4]
  viability: 93%
[5]
  viability: 97.6%
[6]
  inhibition: 2.65%
[7]
  RAM network inhibition: 3.78%

## CCc1ccc(C2CC(=O)N3CN(c4ccccc4)CSC3=C2C#N)cc1 (stereo not drawn)
[1]
  growth inhibition: 3.98%
[2]
  growth inhibition: 21.7%
[3]
  viability increase: -3.73%
[4]
  viability: 101%
[5]
  viability: 90.6%
[6]
  inhibition: 1.68%
[7]
  RAM network inhibition: -0.78%

## COC(=O)/C=C(\C)NC(=O)c1cccs1
[1]
  growth inhibition: -1.38%
[2]
  growth inhibition: 4.05%
[3]
  viability increase: 0.51%
[4]
  viability: 101%
[5]
  viability: 97.5%
[6]
  inhibition: -0.705%
[7]
  RAM network inhibition: 0.06%

## CC(=O)C1=C(C)NC(SCC(=O)c2ccccc2)=C(C#N)C1c1ccco1 (stereo not drawn)
[1]
  growth inhibition: -3.25%
[2]
  growth inhibition: 21.2%
[3]
  viability increase: -6.35%
[4]
  viability: 55%
[5]
  viability: 56%
[6]
  inhibition: 1.5%
[7]
  RAM network inhibition: 3.37%

## CCOc1ccc(C2CC(c3cccc(Cl)c3)n3nc(N)nc3N2)cc1 (stereo not drawn)
[1]
  growth inhibition: 5.36%
[2]
  growth inhibition: 7.05%
[3]
  viability increase: -0.08%
[4]
  viability: 92%
[5]
  viability: 88.2%
[6]
  inhibition: 1.14%
[7]
  RAM network inhibition: 9.61%

## Cc1cccc(N2CCN(S(C)(=O)=O)CC2)c1C
[1]
  growth inhibition: -14.5%
[2]
  growth inhibition: -14.1%
[3]
  viability increase: -0.12%
[4]
  viability: 108%
[5]
  viability: 95.3%
[6]
  inhibition: 0.76%
[7]
  RAM network inhibition: 5.4%

## CCOC(=O)c1[nH]c2ccccc2c1NC(=O)c1ccc(Br)o1
[1]
  growth inhibition: -6.18%
[2]
  growth inhibition: -1.93%
[3]
  viability increase: -3.95%
[4]
  viability: 70.3%
[5]
  viability: 69.9%
[6]
  inhibition: 0.96%
[7]
  RAM network inhibition: 7.09%
